From PubChem BioAssay
The list is not random: actives were taken first. Their share in the collection is about 29%.
CYP2C19 inh = human CYP2C19 inhibition. CYP2C19 Supersomes, luciferin-H EGE luminescence, 30 min. 96,000 tested, 21% active. AID 778. inhibition, % at 5 µM;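 active = CYP2C19 inhibition above a set limit at 5 µM in the primary screen, cut at about 50% in these data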;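 note: plate controls were negative control wells for no effect and 2.5 mM tranylcypromine positive control for full effect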
CYP2C9 act = increases human cytochrome P450 2C9 activity; P11712; recombinant CYP2C9, luciferin-H conversion, luminescence; active compounds read high; factor 1 = untreated enzyme, 0 = blocked; activation factor at 5 µM; 96,000 tested, 1.4% active; AID 1024;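 active = activation factor of 2 or more for CYP2C9 at a 5 µM dose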;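 note: 0 = sulfaphenazole-blocked wells and 1 = vehicle-only wells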
Target sequence (P11712 whole entry, looked up): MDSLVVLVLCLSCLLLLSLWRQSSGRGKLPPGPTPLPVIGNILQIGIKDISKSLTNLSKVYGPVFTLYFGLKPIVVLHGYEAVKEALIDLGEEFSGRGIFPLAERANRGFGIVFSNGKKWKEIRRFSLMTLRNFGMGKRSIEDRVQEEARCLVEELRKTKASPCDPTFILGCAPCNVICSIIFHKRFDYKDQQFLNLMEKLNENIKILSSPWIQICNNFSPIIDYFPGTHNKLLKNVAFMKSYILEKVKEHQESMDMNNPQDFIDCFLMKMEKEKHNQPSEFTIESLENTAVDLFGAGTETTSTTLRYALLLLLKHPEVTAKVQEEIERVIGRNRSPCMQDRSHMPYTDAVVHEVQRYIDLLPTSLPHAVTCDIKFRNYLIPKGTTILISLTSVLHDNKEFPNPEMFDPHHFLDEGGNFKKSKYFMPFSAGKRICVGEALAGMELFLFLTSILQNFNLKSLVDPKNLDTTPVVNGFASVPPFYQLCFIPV
tolC growth inh = growth inhibitors of E. coli BW25113 tolC mutant; OD615; 65,000 tested, 2.2% active; AID 573; growth inhibition, % at 10 µM (by protocol);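 active = growth inhibition at or above a cutoff equal to the mean over every tested compound plus 3 SD, cut at about 60% in these data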;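 note: growth measured after 20 h incubation at 37 °C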
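Test system: tolC-deleted E. coli BW25113; medium: LB with kanamycin 50 µg/mL; compound: single-point testing at 10 µM; incubation: 20 h compound exposure of bacteria at 37 °C; signal: OD at 615 nm; evaluation: growth inhibition in percent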
CYP2C9 inhib = human CYP2C9 inhibition. inhibition, % at 5 µM. P11712. CYP2C9 Supersomes, luciferin-H conversion, luminescence. 96,000 tested, 20% active;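 active = blocking of liver enzyme CYP2C9 beyond about 50% at 5 µM, limit read from the data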
Ecoli WT expand = E. coli BW25113 growth inhibition, expanded screen; growth inhibition, % at 100 µM; 98,000 tested, 0.15% active; AID 710; OD600 absorbance;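 active = growth inhibition above about 50% at one test dose, limit read from the data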;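 note: growth measured after 20 h incubation at 37 °C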
CYP2C19 activ = activators of human cytochrome P450 2C19. recombinant CYP2C19, luciferin-H EGE luminescence; active compounds read high; 0 = fully inhibited enzyme, 1 = untreated enzyme. 96,000 tested, under 10 active. activation factor at 5 µM. AID 1025. P33261;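 active = activation factor of at least 2 at 5 µM in the primary screen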;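 note: 0 = wells with 2.5 mM tranylcypromine and 1 = vehicle-only wells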
An asterisk follows results filed as active; . = no result given.

SMILES | CYP2C19 inh | CYP2C9 act | tolC growth inh | CYP2C9 inhib | Ecoli WT expand | CYP2C19 activ
O=C1CCC(=O)N1c1nc2n(n1)C(c1ccccc1)C=C(c1ccc(Br)cc1)N2 (stereo not drawn) | 49.2 | 0.4 | 17.3 | 60.8* | -8.0 | 0.5
NS(=O)(=O)c1ccc(CCNC(=O)CNC(=O)C2CCCCC2)cc1 | 7.6 | 0.9 | -25.5 | 14.2 | 1.0 | 0.9
CC(NC(=O)CSc1nnc(-c2cccc(S(=O)(=O)N3CCCCC3)c2)o1)C12CC3CC(CC(C3)C1)C2 (stereo not drawn) | 68.1* | 0.1 | . | 91.4* | -7.0 | 0.3
CCC(C)NS(=O)(=O)c1ccc(-c2csnn2)s1 (stereo not drawn) | 99.9* | 0.6 | . | 37.0 | 5.0 | 0
COC(=O)CSc1cc(C)nc2ccc(OC)cc12 | 30.0 | 0.9 | . | 12.2 | -4.0 | 0.7
COc1cc(S(=O)(=O)n2ccc(C)n2)c(OC)cc1Cl | 67.3* | 1 | . | 0.0 | -3.0 | 0.3
Cc1cc(C)n(C(=O)CNC(=O)Cc2ccccc2)n1 | 17.1 | 1.6 | -21.1 | -58.6 | 4.0 | 0.8
COc1ccccc1C(=O)Nc1c2c(nn1-c1cccc(C)c1C)CS(=O)(=O)C2 | -2.3 | 1.1 | -12.5 | -7.6 | -9.0 | 1
Cc1ccnc(NC(=O)CCC2CCCCC2)c1 | 86.1* | 0.9 | 38.8 | 12.6 | 5.0 | 0.1
Cc1ccc2cc(C#N)c(SCC(=O)Nc3ccc4sc(C)nc4c3)nc2c1 | 8.4 | 0.8 | . | 15.4 | -4.0 | 0.9
CCOC(=O)C(NCc1ccc2c(c1)OCO2)(NC(=O)c1ccccc1)C(F)(F)F (stereo not drawn) | 96.2* | 0.3 | . | 74.1* | 8.0 | 0
COC(=O)C1=C(C)NC(C)=C(C(=O)OC)C1c1ccccn1 | 21.8 | 0.2 | -13.1 | 83.3* | 6.0 | 0.8
CS(=O)CCC(NS(=O)(=O)c1ccccc1)C(=O)O (stereo not drawn) | -16.7 | 0.9 | -10.2 | 5.4 | 8.0 | 1.2
COc1ccc(OC)c(S(=O)(=O)Nc2cccnc2)c1 | 26.4 | 1 | . | 1.1 | 3.0 | 0.7
O=C(CSc1nnc(-c2ccco2)n1-c1ccccc1)NCc1ccc2c(c1)OCO2 | 47.4 | 0.6 | -1.6 | 40.3 | 5.0 | 0.5
Cc1oc(-c2ccc(Cl)cc2)nc1CN1CCCC(C(=O)NCc2ccco2)C1 (stereo not drawn) | 37.8 | 0.6 | 3.3 | 35.1 | 1.0 | 0.6
CC(C)CN(CC(C)C)C(=O)C12CCC(C)(C(=O)C1)C2(C)C (stereo not drawn) | 6.2 | 0.9 | 0.7 | 7.1 | 10.0 | 0.9
Nc1nc2ccc(N3CCOCC3)cc2s1 | 11.1 | 0.9 | -17.3 | 8.3 | -4.0 | 0.9
Cc1c(C(=O)N2CCOCC2)sc2ncnc(N3CCc4ccccc4C3)c12 | 32.1 | 0.3 | 1.9 | 65.3* | 5.0 | 0.7
Cc1ccc(C(=O)NC(C)(COc2nonc2C)COc2nonc2C)cc1 | 93.7* | 0.3 | 4.2 | 72.0* | -4.0 | 0.1
CCNC(=O)CSc1nnc(-c2ccc(OC)cc2)n1CC(C)C | 10.9 | 0.8 | . | 21.3 | 6.0 | 0.9
COc1cc2c(cc1NC(=O)/C=C/c1ccccc1)oc1ccccc12 | 15.1 | 0.2 | . | 77.5* | -27.0 | 0.8
Cc1ccc2c(c1)c(C)c(C)n2CC(O)Cn1nc(C)c(Br)c1C (stereo not drawn) | 97.1* | 0 | 81.7* | 95.7* | -8.0 | 0
Cn1c(=O)oc2cc(S(=O)(=O)Nc3cccc4c3CCCC4)ccc21 | 65.7* | 2.4* | 20.4 | -141.9 | -1.0 | 0.3
CCn1c(Cc2ccccc2)nnc1SCC(=O)Nc1ccc(S(N)(=O)=O)cc1 | 6.3 | 0.8 | 13.3 | 17.8 | 11.0 | 0.9
O=C1NC(=O)C(CC(=O)N(Cc2ccco2)C2(C(=O)NC3CCCC3)CCCCC2)N1 (stereo not drawn) | -1.0 | 1.2 | -0.3 | -16.6 | 1.0 | 1
Cc1c(C(=O)N2CCN(c3ccccc3)CC2)sc2ncnc(N3CCC(C)CC3)c12 | 61.3* | 0.5 | . | 49.2 | -14.0 | 0.4
O=C(Nc1nccs1)C1CCN(S(=O)(=O)c2cnc[nH]2)CC1 | 28.9 | 0.1 | -23.9 | 85.7* | -9.0 | 0.7
Cc1cccc(NC(=O)C2(c3ccccc3)CC2(Cl)Cl)c1 (stereo not drawn) | 60.9* | 0.5 | . | 52.3* | 2.0 | 0.4
